The whole screen tested about 330,000 compounds, of which about 2,400 (0.73%) were called active. What follows is part of a selection rich in actives, with near analogues and random picks from the rest. Values without a mark were called inactive. How the source made its calls: active means inhibition of at least 40% at 20 µM; inactive means the rest.

The inhibition is the relative decrease from the control value, in per cent.

In this assay the target is Apoptotic protease-activating factor 1 (Homo sapiens) (UniProt O14727). Kind of assay: inhibitors of human Apaf-1 apoptosome, primary screen, biochemical, DEVD-Rh110 fluorescence, uHTS (AID 489030).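 Further: plate controls were DMSO wells for no effect and DEVD-CHO caspase inhibitor wells for full effect.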 The conditions noted are these: reconstituted apoptosome caspase-3 activity, at 20 µM, hits give high values. Put shortly: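 System – cell-free apoptosome with Apaf-1, procaspase-3 and caspase-9 · Buffer or medium – pH 7.5 Hepes buffer with CHAPS, BSA, DTT · Also added – cytochrome c with DEVD-Rh110 · Times – 30 min compound preincubation, 50 min activation, room temperature · Technique – Rh110 fluorescence intensity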
Sequence of Apoptotic protease-activating factor 1 (Homo sapiens) (O14727 whole entry, looked up): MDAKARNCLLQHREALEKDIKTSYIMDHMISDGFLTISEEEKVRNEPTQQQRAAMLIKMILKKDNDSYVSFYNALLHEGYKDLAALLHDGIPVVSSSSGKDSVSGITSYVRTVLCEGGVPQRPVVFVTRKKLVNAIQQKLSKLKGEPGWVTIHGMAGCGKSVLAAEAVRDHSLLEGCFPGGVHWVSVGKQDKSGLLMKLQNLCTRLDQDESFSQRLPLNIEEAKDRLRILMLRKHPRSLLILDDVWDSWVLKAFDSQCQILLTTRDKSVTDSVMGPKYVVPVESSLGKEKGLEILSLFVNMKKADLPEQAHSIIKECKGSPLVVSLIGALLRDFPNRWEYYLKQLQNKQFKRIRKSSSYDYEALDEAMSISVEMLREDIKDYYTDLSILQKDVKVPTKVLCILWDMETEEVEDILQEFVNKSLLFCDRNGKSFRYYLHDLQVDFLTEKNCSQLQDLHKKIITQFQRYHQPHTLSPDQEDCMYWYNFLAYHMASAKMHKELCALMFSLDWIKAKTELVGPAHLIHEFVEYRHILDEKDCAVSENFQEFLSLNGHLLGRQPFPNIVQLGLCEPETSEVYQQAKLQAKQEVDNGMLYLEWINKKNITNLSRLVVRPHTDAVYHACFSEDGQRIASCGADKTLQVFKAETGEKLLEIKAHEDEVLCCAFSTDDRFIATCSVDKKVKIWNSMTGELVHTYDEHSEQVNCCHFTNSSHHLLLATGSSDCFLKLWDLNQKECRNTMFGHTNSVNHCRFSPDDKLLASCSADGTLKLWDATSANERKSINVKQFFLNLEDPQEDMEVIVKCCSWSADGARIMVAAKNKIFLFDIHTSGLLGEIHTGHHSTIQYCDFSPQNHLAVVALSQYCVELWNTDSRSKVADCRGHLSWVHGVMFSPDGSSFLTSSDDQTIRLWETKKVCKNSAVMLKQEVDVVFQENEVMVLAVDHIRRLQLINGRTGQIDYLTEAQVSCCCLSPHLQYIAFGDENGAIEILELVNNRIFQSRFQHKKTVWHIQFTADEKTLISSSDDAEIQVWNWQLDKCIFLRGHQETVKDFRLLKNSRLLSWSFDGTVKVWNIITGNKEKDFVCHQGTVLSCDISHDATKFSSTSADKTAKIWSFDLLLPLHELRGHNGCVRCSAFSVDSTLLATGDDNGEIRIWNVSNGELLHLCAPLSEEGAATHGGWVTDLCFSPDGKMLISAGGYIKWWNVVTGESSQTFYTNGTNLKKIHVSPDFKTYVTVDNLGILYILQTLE
Take `C#CCOCCOCCOCCNc1nc(N2CCN(C(=O)Cn3cc(CCCCN)nn3)CC2)nc(N2CCN(C(=O)[C@H](CCCCN)n3cc(CCC(=O)O)nn3)CC2)n1`: the inhibition is 2.29%.
Under `CC(=O)Nc1ccc(OCCC[n+]2cccc(C(=O)[O-])c2)cc1` stands 0.989%; under `O=C(/C=C/c1ccc([N+](=O)[O-])cc1)NCCSCc1ccco1`, -3.53%; under `Cc1cc(C)c(C(N)=O)c(Cl)n1`, -5.56%.
Regarding `Cc1noc(C)c1CSc1nnc2ccc3ccccc3n12`, the inhibition was -5%.
In the case of `CCN1C(=O)N[C@@H](CCc2ccccc2)C(C(=O)OC)=C1C`, the inhibition was 17.6%.
Under `CC1=C(C(=O)OCc2ccccc2)C(c2ccc(C(F)(F)F)cc2)NC(=O)N1CCCCCC(=O)O` (configuration not stated) stands 19.6%.
Next, `CN(C)CCCN(Cc1cc2cc3c(cc2[nH]c1=O)OCCO3)C(=O)NC1CCCCC1`: 2.55%; `CC[C@@H](C)[C@@H](C(=O)N1CCN(C(=O)OC(C)(C)C)CC1)n1cc(CCC(=O)O)nn1`: -7.69%.
Next, `Cc1c(-c2nn(C)c(=O)c3ccccc23)oc2ccc(F)cc2c1=O`: 82% (active); `COc1ccc(NC(=O)CN(Cc2ccccc2)S(C)(=O)=O)cc1OC`: 40.8% (active); `COC(=O)c1noc(C)c1-c1ccnn1C(=O)c1ccc(Cl)cc1`: 10.5%.
For `O=C(c1ccccc1)c1cccn1CC(=O)N1CCN(c2ccc(F)cc2)CC1`, the inhibition was 5.66%.
Under `COCCc1nn2c(=O)cc(COC(=O)c3cc(OC)c(OC)c(OC)c3)nc2s1` stands -4.08%; under `N=c1ccn(CC(=O)NC(N)=O)c2ccccc12`, -8.89%.
With `Cc1cccc(/C=N/NC(=O)CNc2cccc3ccccc23)n1`, the inhibition is 8.96%.
Regarding `Cc1ccc(C(C)C)cc1OCC(=O)Nc1ccccc1N1CCCC1`, the inhibition was 16.1%.
Next, `COCCC(=O)Nc1ccc2c(c1)CN(C(=O)CCOC)CC2`: -12.8%; `CCN1C(=NCc2ccc(OC)cc2)N[C@@H](CCc2ccccc2)[C@H](C(=O)NCc2ccc(OC)cc2)[C@H]1C`: 40.4% (active).
On to `Cc1nn(Cc2ccccc2)c2c1C(c1ccccc1)C(C#N)=C(N)O2` (configuration not stated), for which the inhibition is 7.58%.
Next, `C#CCOCCOCCOCCNc1nc(N2CCN(C(=O)[C@H](CCC(=O)O)n3cc(CN)nn3)CC2)nc(N2CCN(C(=O)[C@H](CCC(=O)O)n3cc(CN)nn3)CC2)n1`: -8.71%; `CCN1C(=O)c2cccc3c(N)ccc1c23`: 97.1% (active); `Cc1cccc(OCC(=O)NC2CC(C)(C)NC(C)(C)C2)c1`: 0.115%.
As for `Oc1ccc(N=Cc2c(O)ccc3ccccc23)cc1`, the inhibition was 87.2% (active).
Next, `C=C(C)CSc1nc(N)c2c3c(sc2n1)CCC3`: -16.8%.
Regarding `COC(=O)c1ccc(COC(=O)C2CCN(S(=O)(=O)c3c(Cl)cccc3Cl)CC2)o1`, the inhibition was 0.83%.
Under `c1ccc(C[C@H]2CNCCN2CCC23CC4CC(CC(C4)C2)C3)cc1` stands 47.5% (active); under `CCOC(=O)CCC(=O)OCC(=O)NC(C)C1CC2CCC1C2` (configuration not stated), 3.06%.
Consider `COCC(C)OC(=O)c1c(N)n(CCCN2CCOCC2)c2nc3ccccc3nc12` (configuration not stated), for which the inhibition is 50.9% (active).
Next, `CN(C)CCOc1ccc(Cl)cc1C(C)(C)C`: 4.15%.
On to `CN(C)CCCN(C(=O)c1ccc(S(=O)(=O)N2CCCCCC2)cc1)c1nc2ccc(Br)cc2s1`, for which the inhibition is 60.4% (active).
Next, `CCN1C(=NCC(C)C)N[C@@H](CCc2ccccc2)[C@H](C(=O)NCC(C)C)[C@H]1C`: 4.1%; `CCOC(=O)c1cnc(SC)nc1Sc1ccc(Cl)cc1Cl`: 14%; `COc1ccc(C2/C(=C(/O)c3ccccc3)C(=O)C(=O)N2C)c(OC)c1` (configuration not stated): 2.34%.
In the case of `O=C(O)COCC(=O)NCc1csc2ccc(Cl)cc12`, the inhibition is -14.6%.
Consider `CC1CC(=O)Nc2ccccc2N1S(=O)(=O)c1cccs1` (configuration not stated), for which the inhibition is -4.75%.
With `Oc1c(C=Nc2cccc3nsnc23)ccc2ccccc12`, the inhibition is 95.8% (active).
Next, `CCCCC(=O)Nc1ccc(C(=O)Nc2cc(C(F)(F)F)ccc2Cl)cc1`: 37.6%; `CCOC(=O)C1Sc2[nH]c(=O)sc2C(c2ccc(Cl)cc2)C1C(=O)OCC` (configuration not stated): 2.05%.
As for `C#CCOCCOCCOCCNc1nc(N2CCN(C(=O)[C@H](CCCCN)n3cc([C@@H](N)C(C)CC)nn3)CC2)nc(N2CCN(C(=O)[C@H](Cc3ccc(O)cc3)n3cc([C@@H](N)C(C)CC)nn3)CC2)n1` (some centres not stated), the inhibition is -9.37%.
Under `CCN1C[C@@H]2[C@@H]3C(=O)N(Cc4ccccc4)C(=O)[C@@H]3[C@](Cc3ccccc3)(C(=O)OC)N2C1=NC1CCCCC1` stands 41.2% (active).
Next, `Cc1ccc2c(Cl)c(C(=O)NCCCn3ccnc3)sc2c1`: 10.1%; `CC(C)N(C(=O)[C@H]1C[C@H](CC(=O)NC(C)(C)C)C(=O)N2CCc3c([nH]c4ccc(Cl)cc34)[C@]12C)C(C)C`: 29.3%.
Next, `O=C(CN1CCCCCC1)Nc1c(Cl)cc(Cl)cc1Cl`: -0.605%; `COc1ccc(-n2nnnc2SCC(=O)c2ccc(OC)c(OC)c2)cc1`: 1%; `COc1ccc(OCCNC(=O)c2cc(C3CC3)nc3c2cnn3C(C)C)cc1`: 15%.
For the compound `CN1CCN(/N=C2/C(=O)Nc3ccc([N+](=O)[O-])cc32)CC1`, the inhibition was -6.13%.
Next, `Cc1ccc(S(=O)(=O)N2CCN(c3ccccc3)CC2)cc1C`: 14.9%; `CCOC(=O)c1ccc(NC(=O)Cn2cnc3cc(C)c(C)cc32)cc1`: -0.083%.
For the compound `CCOC(=O)N1CCC(NC(=O)CCc2cn(C)c3ccccc23)CC1`, the inhibition is 0.184%.
Under `Cn1nnnc1SCC(=O)Nc1cccc(S(=O)(=O)N2CCCCC2)c1` stands 7.72%; under `CCOC(=O)N1CCC(NC(=O)C(C)n2c3ccccc3c3cnn(C)c(=O)c32)CC1` (configuration not stated), 44.6% (active); under `CN(CCc1cn[nH]c1)C(=O)CC1C(=O)NCCN1Cc1cccc(Oc2ccccc2)c1` (configuration not stated), 13%.
Next, `CCCN=C1N(C)C[C@@H]2[C@@H]3C(=O)N(Cc4ccccc4)C(=O)[C@@H]3[C@](C)(C(=O)OC)N12`: 11.4%; `Cc1cc2oc3ccc(NCCC4CCCN4C)cc3c(=O)c2cc1C` (configuration not stated): 46.9% (active); `CC(C)(C)CN1C(=O)C(=O)NC[C@H]1Cc1cccc2ccccc12`: -2.41%.
Consider `O=C(c1cnccn1)N1CCN(S(=O)(=O)c2cccc(Cl)c2)CC1`, for which the inhibition is -4.31%.

The values above are taken from PubChem BioAssay AID489030 (Sanford-Burnham Center for Chemical Genomics, 2010).
